Data on 36 compounds can be found in ChEMBL document CHEMBL1131461 (J Med Chem, 1998).

Assay [1] concerns the target T1, Muscarinic acetylcholine receptor M1 (Rattus norvegicus, UniProt P08482).
T1 sequence (P08482 whole entry): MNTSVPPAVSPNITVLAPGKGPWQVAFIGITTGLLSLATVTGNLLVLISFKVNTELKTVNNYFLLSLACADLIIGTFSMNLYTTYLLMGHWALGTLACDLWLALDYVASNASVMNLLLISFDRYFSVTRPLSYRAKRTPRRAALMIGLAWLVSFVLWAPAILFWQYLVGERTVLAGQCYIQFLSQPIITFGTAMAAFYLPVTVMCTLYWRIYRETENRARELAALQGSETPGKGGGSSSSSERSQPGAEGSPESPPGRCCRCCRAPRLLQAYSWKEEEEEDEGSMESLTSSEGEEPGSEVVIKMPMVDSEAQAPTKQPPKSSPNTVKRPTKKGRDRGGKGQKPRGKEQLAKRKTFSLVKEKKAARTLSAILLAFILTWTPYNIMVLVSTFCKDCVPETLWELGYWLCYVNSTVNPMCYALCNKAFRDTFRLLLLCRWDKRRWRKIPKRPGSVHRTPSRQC
In words: Binding affinity for muscarinic acetylcholine receptor M1 using [3H]oxotremorine-M (Oxo-M) radioligand in rat hippocampus membranes. Type of assay: cell membranes, Membrane.

Assay [2] concerns Mus musculus. Kind of assay: Intraperitoneal dose of 10 mg/Kg was tested for salivation in mice expressed as score. In kind it is functional. A digest of the protocol: (§1)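 Male Cr1:CF1RBR mice, 20–30 g, in groups of five. Compound dissolved in distilled water, given ip at 10 mg/kg. Salivation and tremor scored 30 min after dosing on a 0–2 scale (0 = no effect, 1 = moderate, 2 = marked).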

The target of assay [3] is T1, Muscarinic acetylcholine receptor M1. In words: Binding affinity for muscarinic acetylcholine receptor M1 using [3H]pirenzepine (Pz) radioligand in rat hippocampus membranes. In kind it is cell membranes.
The target of assay [4] is T2, Muscarinic acetylcholine receptor M1 (Homo sapiens, UniProt P11229).
T2 sequence (P11229 whole entry): T1 sequence (P08482 whole entry) with V5A, S254T, S309P, K320R, G337A, V413I
Kind of assay: Effective concentration required for stimulation of phosphoinositol (PI) hydrolysis in the A9 L cell line transfected with the Muscarinic acetylcholine receptor M1. In kind it is functional, cell-based, A9L.

Assay [5] has as its system Mus musculus. Kind of assay: Compound at an intraperitoneal dose of 10 mg/Kg was tested for salivation in mice expressed as score. In kind it is functional. A digest of the protocol: as §1
Assay [6] concerns Mus musculus. In words: Compound at an intraperitoneal dose of 10 mg/Kg was tested for salivation in mice expressed as score; 2=Marked salivation or tremor. In kind it is functional. In outline: as §1
For assay [7], the system named is Mus musculus. Kind of assay: Compound at an intraperitoneal dose of 10 mg/Kg was tested for salivation in mice expressed as score; 1=Moderate salivation or tremor. Type of assay: functional. In outline: as §1

Substitutions are numbered along the chain they refer to. pEC50, pIC50: −log10 of the molar value.

`CCOc1nsnc1OC1CN2CCC1CC2` (configuration not stated): the pIC50 was 7.70 in assay [1] and 7.18 in assay [3]. The same compound had a Score in assay [2] of 0.
Regarding `CCCCCSc1nsnc1OC1CN2CCC1CC2` (stereo in doubt; 18e), the pEC50 in assay [4] was 6.36. The pIC50 is 8.36 in assay [1] and 8.05 in assay [3]. The same compound had a Score in assay [5] of 0.6.
Regarding `CCCCOc1nccnc1OC1CN2CCC1CC2` (configuration not stated), the values for the pIC50 in assay [1] and in assay [3] were 7.42 and 7.65, respectively. This compound returned a Score in assay [2] of 0.
`CC(=O)OC1CN2CCC1CC2` (configuration not stated) [ACECLIDINE] yielded a Score in assay [6] of 2.
Take `CCCSc1nsnc1O[C@@H]1CC2CCN(C2)C1` (stereo in doubt; 33): the pIC50 is 7.82 in assay [1] and 7.70 in assay [3]. This compound also displayed a Score in assay [2] of 0.
In assay [4], `CCCCSc1nsnc1OC1CN2CCC1CC2` (configuration not stated) gave a pEC50 of 7.65. The pIC50 in assay [1] was 8.60; in assay [3], 8.30. The compound also showed a Score in assay [7] of 1.
In turn, `CCCCOc1nsnc1OC1CNC1` gave a pEC50 in assay [4] of 5.21. Moreover, the pIC50 in assay [1] is 6.98. The same compound registered a Score in assay [2] of 0.
For `Clc1nsnc1OC1CN2CCC1CC2` (configuration not stated), the pIC50 was 7.01 in assay [1] and 7.20 in assay [3]. The compound further came in with a Score in assay [2] of 0.
For `c1nsnc1OC1CN2CCC1CC2` (configuration not stated), in that order: 6.27, 6.08 and 0.
In assay [4], `CCCSc1nsnc1OC1CN2CCC1C2` (stereo in doubt; 26) gave a pEC50 of 8.72. Besides, the values for the pIC50 in assay [1] and in assay [3] were 9.12 and 8.36, respectively. The Score in assay [6] is listed as 2.
With `CSc1nsnc1OC1CN2CCC1CC2` (configuration not stated), the pIC50 was 7.76 in assay [1] and 7.37 in assay [3]. Further, the Score in assay [5] was found to be 0.4.
As to `CCCCOc1nsnc1OC1CCN(C)C1` (configuration not stated), the pIC50 in assay [1] is 7.38; in assay [3] it was 7.36. In addition, the Score in assay [2] was found to be 0.
Turning to `CCCSc1nsnc1OC1CN2CCCC1C2` (stereo in doubt; 28), in assay [4], the pEC50 is 9.00. Also, the pIC50 is 9.42 in assay [1] and 9.26 in assay [3]. The same compound registered a Score in assay [6] of 2.
The compound `CCCCCCSc1nsnc1OC1CN2CCC1CC2` (configuration not stated) showed a pEC50 in assay [4] of 6.65. The pIC50 in assay [1] was 8.12; in assay [3] it was 7.55. In addition, the Score in assay [7] is 1.
On to `CCCCOc1nsnc1OCCN(C)C`, for which the pIC50 is 7.17 in assay [1] and 7.16 in assay [3]. The same compound showed a Score in assay [2] of 0.
The like results for `CSCCc1nsnc1OC1CN2CCC1CC2` (configuration not stated) were, in that order, 7.23, 7.18 and 0.
For `CCCSc1nsnc1C1CN2CCC1C2` (stereo in doubt; 40), the pIC50 in assay [1] was 8.24.
`CCCSc1nsnc1OC12CCCN(CC1)C2` (configuration not stated): the figures for the pIC50 in assay [1] and in assay [3] were 8.28 and 8.17, respectively. The compound also showed a Score in assay [2] of 0.
On to `CCCCCSc1nsnc1OC1CN2CCC1CC2` (stereo in doubt; 18g), for which the pEC50 in assay [4] is 6.87. The pIC50 is 8.85 in assay [1] and 8.57 in assay [3]. Further, the Score in assay [5] is listed as 1.2.
`CCCSc1nsnc1C1CN2CCC1C2` (stereo in doubt; 41) had a negative-log IC50 (pIC50) in assay [1] of 9.22.
In turn, `CCCCOc1nsnc1OC1CCNC1` (configuration not stated) had a pEC50 in assay [4] of 5.31. Besides, the results for the pIC50 in assay [1] and in assay [3] were 6.80 and 6.44, respectively. The compound further displayed a Score in assay [2] of 0.
Regarding `CCCSc1nsnc1OC1CN2CCCC1C2` (stereo in doubt; 34), the figures for the pIC50 in assay [1] and in assay [3] were 6.75 and 7.48, respectively. In addition, in assay [2], the Score came to 0.
Consider `CCCSc1nsnc1O[C@@H]1CC2CCN(C2)C1` (stereo in doubt; 27), for which the pIC50 in assay [1] was 8.55; in assay [3] it was 8.15. In assay [5], this compound gave a Score of 0.2.
In turn, `CCCSc1nsnc1OC1CN2CCC1C2` (stereo in doubt; 32) gave a pEC50 in assay [4] of 6.79. The results for the pIC50 in assay [1] and in assay [3] were 8.26 and 7.18, respectively. The Score in assay [5] was 1.8.
For the compound `COc1nsnc1OC1CN2CCC1CC2` (configuration not stated), the pIC50 is 6.70 in assay [1] and 6.81 in assay [3]. This compound registered a Score in assay [2] of 0.
Turning to `CCCOc1nsnc1OC1CN2CCC1CC2` (configuration not stated), the pIC50 in assay [1] was 7.90; in assay [3] it was 7.35. Moreover, the Score in assay [2] is on record as 0.
With `CCCCCSc1nsnc1OC1CN2CCC1CC2` (stereo in doubt; 18f), the pIC50 was 8.19 in assay [1] and 8.43 in assay [3]. This compound returned a Score in assay [2] of 0.
For `CCCCOc1nsnc1OCC[N+](C)(C)C`, in that order: 7.44, 7.39 and 0.
On to `CCSCc1nsnc1OC1CN2CCC1CC2` (configuration not stated), for which the results for the pIC50 in assay [1] and in assay [3] were 7.18 and 7.10, respectively. In assay [2], this compound yielded a Score of 0.
Take `CCSc1nsnc1OC1CN2CCC1CC2` (configuration not stated): the values for the pIC50 in assay [1] and in assay [3] were 8.19 and 7.70, respectively. This compound also came in with a Score in assay [2] of 0.
In the case of `CCCCCOc1nsnc1OC1CN2CCC1CC2` (configuration not stated), the pEC50 in assay [4] is 6.78. Also, the pIC50 in assay [1] is 7.90; in assay [3], 7.32. This compound returned a Score in assay [2] of 0.
Take `CCCCOc1nonc1OC1CN2CCC1CC2` (configuration not stated): the pIC50 in assay [1] was 6.60; in assay [3], 7.04. In assay [2], this compound yielded a Score of 0.
For the compound `CCCCCCOc1nsnc1C1=CCCN(C)C1` [XANOMELINE], the Score in assay [2] is given as 0.
For `CCCCCCOc1nsnc1OC1CN2CCC1CC2` (configuration not stated), in assay [4], the pEC50 was 6.59. The pIC50 in assay [1] is 7.93; in assay [3], 7.38. For the same compound, the Score in assay [5] was found to be 0.2.
Compound `CCCCOc1nsnc1OC1CN2CCC1CC2` (configuration not stated) gave a pEC50 in assay [4] of 6.99. Moreover, the figures for the pIC50 in assay [1] and in assay [3] were 7.97 and 7.37, respectively. Moreover, in assay [5], the Score is 0.4.
The like results for `CCCSc1nsnc1OC1CN2CCC1CC2` (configuration not stated) were, in that order, 6.37, 8.54, 7.68 and 0.8.
